Measured values collected from several papers.
Each line is one published result; the experiments were not run side by side.
Target: MAP kinase-interacting serine/threonine-protein kinase 1 (MKNK1, Homo sapiens, UniProt Q9BUB5)

Compound | observed | mode | method | concentration | endpoint | value
Cc1ccc(C(=O)Nc2ccc(CN3CCN(C)CC3)c(C(F)(F)F)c2)cc1C#Cc1cnc2cccnn12 | enzyme activity | inhibitor | – | 23.5 nM | remaining activity | 98%
O=C(Nc1cnn(-c2csc(C(=O)NC3COC3)c2)c1)Nc1ccccc1Cl | enzyme activity | inhibitor | – | 5 µM | remaining activity | 94.3%
FC(F)(F)c1ccc2c(c1)nc(-c1cccnc1)n2C1CC1 | cell-free assay | – | competition with immobilised ligand | 1 µM | remaining binding | 100%
FC(F)(F)Oc1cccc(-c2cnc3ccc(-c4ccncc4)nn23)c1 | enzyme activity | inhibitor | radiometric | 5 µM | activity vs control | 72%
CNCc1ccccc1-c1csc([C@H](C)Nc2nc(C)nc3cc(OC)c(OC)cc23)c1 | cell-free assay | – | competition with immobilised ligand | 1 µM | remaining binding | 91%
CC(C)(O)[C@H]1CC[C@H](Nc2ccc3ncc(-c4cccc(C(F)(F)F)c4)n3n2)CC1 | enzyme activity | inhibitor | – | 1 µM | remaining activity | 73.7%
CS(=O)(=O)Nc1cccc(-c2csc(NC(=O)CSc3nc4nccnc4c(=O)n3CCc3ccccc3)n2)c1 | enzyme activity | inhibitor | – | 10 µM | inhibition | -14%
CC(C)(C)C(=O)c1sc(NC2CCCCC2)nc1N | enzyme activity | inhibitor | – | 10 µM | remaining activity | 105%
COc1cc2ncnc(Nc3ccc(Oc4ccccc4)cc3C)c2cc1OC | enzyme activity | inhibitor | – | 1 µM | inhibition | 2%
Cn1c(=O)n(-c2ccc(C(C)(C)C#N)cc2)c2c3cc(-c4cnc5ccccc5c4)ccc3ncc21 | enzyme activity | inhibitor | – | 10 µM | remaining activity | 101%
COc1cc(/C=C/C(=O)CC(=O)/C=C/c2ccc(O)c(OC)c2)ccc1O | enzyme activity | inhibitor | – | 1 µM | activity vs control | 112%
O=C1Nc2ccc(Cl)cc2C1=Cc1cc(Cl)c(O)c(Cl)c1 | cell-free assay | – | – | 0.5 µM | remaining signal | 103%
Nc1nc(Nc2ccccc2)sc1C(=O)c1c(F)cccc1F | enzyme activity | inhibitor | – | 10 µM | remaining activity | 110%
COc1cc(Nc2c(C#N)cnc3cc(OCCCN4CCN(C)CC4)c(OC)cc23)c(Cl)cc1Cl | cell-free assay | – | – | 0.5 µM | remaining signal | 96.9%
CCS(=O)(=O)c1cc2cc(C[C@](O)(CC(C)(C)c3ccc(F)cc3C(N)=O)C(F)(F)F)[nH]c2cn1 | cell-free assay | – | competition with immobilised ligand | 1 µM | remaining binding | 97%
FC(F)c1nc2ccccc2n1-c1nc(N2CCOCC2)nc(N2CCOCC2)n1 | enzyme activity | inhibitor | – | 10 µM | remaining activity | 96%
CN(C)c1ncnc(-c2ccc3nc(Nc4cc(CN5CCN(C(=O)CC(F)(F)F)CC5)ccn4)[nH]c3c2)c1Cl | cell-free assay | – | competition with immobilised ligand | 1 µM | remaining binding | 62%
Nc1ncnc2n[nH]c(Nc3ccc(F)cc3)c12 | cell-free assay | – | – | 0.5 µM | remaining signal | 75.2%
CC/C(=N\NC(=O)NCc1cccc(O)c1)c1ccc(O)c(C)c1O | enzyme activity | inhibitor | – | 0.1 µM | inhibition | 0.4%
Cn1nc(C(=O)NCc2ccc(C(=O)O)cc2)cc1-c1ccc2[nH]ccc2c1 | cell-free assay | – | competition with immobilised ligand | 0.1 µM | remaining binding | 100%
CC(C)(C)c1nc(-c2cccc(NS(=O)(=O)c3c(F)cccc3F)c2F)c(-c2ccnc(N)n2)s1 | enzyme activity | inhibitor | radiometric | 1 µM | remaining activity | 128%
Cc1nc(C2CCN(C(=O)c3ccc(OC(F)(F)F)cc3N)CC2)c2ncc(N3CCN(C)CC3)cc2n1 | cell-free assay | – | competition with immobilised ligand | 1 µM | remaining binding | 100%
COc1cc(Nc2cnc(C#N)c(O[C@H](C)CN(C)C)n2)ncc1-c1cnn(C)c1 | enzyme activity | inhibitor | radiometric | 1 µM | remaining activity | 94%
